Results taken from ChEMBL document CHEMBL4130382, “Novel unsaturated glycyrrhetic acids derivatives: Design, synthesis and anti-inflammatory activity” (Eur J Med Chem, 2017).
Active and inactive are the calls of the source. The rule behind the calls is not given here.

Key:
[1] = Cytotoxicity against mouse RAW264.7 cells assessed as cell viability at 40 uM after 24 hrs by MTT assay (reference value: 100%); format: cell-based; settings: read-out: Activity
Outline: (§1)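 RAW264.7 cells seeded at 6×10^3 cells/well and cultured 24 h. Compounds diluted in DMEM for 24 h exposure. MTT 0.5 mg/mL added for 4 h, formazan dissolved in DMSO, OD read at 570 nm. Viability given as % of medium-only blank. Three independent experiments.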

RAW264.7 [2] = assay: Antiinflammatory activity in mouse RAW264.7 cells assessed as inhibition of LPS-induced NO production by measuring nitrite level at 20 uM pretreated for 2 hrs followed by LPS challenge measured after 24 hrs by Griess assay; format: functional, cell-based
Outline: (§2)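 RAW264.7 cells grown in DMEM with 10% FBS plus penicillin/streptomycin at 37 °C and 5% CO2. Seeded at 1×10^5 cells/well and cultured 20 h. Pretreated 2 h with compounds in serum-free medium, then LPS 1 µg/mL for 24 h. Nitrite read with Griess reagent at 540 nm. Inhibition = (LPS-only − treated)/(LPS-only − medium blank) × 100%. Mean ± SD, n = 3.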

RAW264.7 [3] = assay: Antiinflammatory activity in mouse RAW264.7 cells assessed as inhibition of LPS-induced NO production by measuring nitrite level at 40 uM pretreated for 2 hrs followed by LPS challenge measured after 24 hrs by Griess assay relative to control; format: functional; outline: as §2
[4] = Cytotoxicity against mouse RAW264.7 cells assessed as cell viability at 20 uM after 24 hrs by MTT assay (reference value: 100%); format: cell-based; settings: read-out: Activity; outline: as §1
RAW264.7 [5] = assay: Antiinflammatory activity in mouse RAW264.7 cells assessed as inhibition of LPS-stimulated COX-2 production preincubated with compound followed by LPS stimulation measured after 24 hrs by Western blot; format: functional, cell-based
Outline: (§3)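 Cells at 2×10^6/well cultured 24 h. Medium replaced with fresh medium containing 10–40 µM compound, or Bay 11-7082 20 µM as NF-κB inhibitor control, plus LPS 1 µg/mL for 24 h. Lysates in IP buffer with 1 mM PMSF; protein by BCA. Equal protein run on 12.5% SDS-PAGE, PVDF, ECL detection for iNOS and COX-2. Mean ± SD, n = 3.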

RAW264.7 [6] = assay: Antiinflammatory activity in mouse RAW264.7 cells assessed as inhibition of LPS-stimulated TNF-alpha production preincubated for 2 hrs followed by LPS stimulaton measured after 24 hrs by ELISA; format: functional, cell-based
Outline: (§4)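 Cells at 7×10^4/well cultured 24 h, then pretreated 2 h with 10–40 µM compound. LPS 1 µg/mL added for 24 h. IL-6 and TNF-α measured in supernatant by mouse ELISA kits.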

[7] = target: Transcription factor p65 (Mus musculus) (UniProt Q04207); assay: Inhibition of LPS-induced NFkappaB p65 phosphorylation in mouse RAW264.7 cells preincubated with compound followed by LPS stimulation measured after 30 mins by Western blot; format: cell-based
Transcription factor p65 (Mus musculus), sequence (Q04207 whole entry): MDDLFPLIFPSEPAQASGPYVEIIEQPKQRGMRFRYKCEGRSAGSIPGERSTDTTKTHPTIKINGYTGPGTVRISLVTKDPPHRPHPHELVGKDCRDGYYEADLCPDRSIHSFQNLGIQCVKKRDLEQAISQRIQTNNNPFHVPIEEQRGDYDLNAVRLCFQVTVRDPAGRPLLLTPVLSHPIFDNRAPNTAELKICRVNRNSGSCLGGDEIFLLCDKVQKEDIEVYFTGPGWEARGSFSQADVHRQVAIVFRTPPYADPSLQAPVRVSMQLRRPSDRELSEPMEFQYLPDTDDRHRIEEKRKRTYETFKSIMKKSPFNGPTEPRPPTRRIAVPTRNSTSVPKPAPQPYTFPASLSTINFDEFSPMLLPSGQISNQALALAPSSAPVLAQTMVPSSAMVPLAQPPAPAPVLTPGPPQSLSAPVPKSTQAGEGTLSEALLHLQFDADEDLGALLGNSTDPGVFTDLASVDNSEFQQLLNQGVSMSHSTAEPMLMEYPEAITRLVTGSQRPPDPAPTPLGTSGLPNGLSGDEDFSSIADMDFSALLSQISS
Outline: (§5)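 Cells at 2×10^6/well cultured 24 h, then given 10–40 µM compound with LPS 1 µg/mL for 30 min; Bay 11-7082 20 µM as control. Lysates in IP buffer with PMSF; equal protein on 12.5% SDS-PAGE, PVDF. Blocked in 5% milk/TBST, primary antibodies to phospho and total JNK, ERK1/2, p38, IκB and p65 at 1:1000 overnight at 4 °C, ECL detection. Mean ± SD, n = 3.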

RAW264.7 [8] = assay: Inhibition of LPS-induced JNK phosphorylation in mouse RAW264.7 cells at 10 to 40 uM preincubated with compound followed by LPS stimulation measured after 30 mins by Western blot; format: cell-based; outline: as §5
[9] = target: Transcription factor p65 (Mus musculus) (UniProt Q04207); assay: Inhibition of LPS-induced NFkappaB p65 nuclear translocation in mouse RAW264.7 cells at 20 to 40 uM preincubated for 1 hr followed by LPS stimulation measured after 3 hrs by DAPI staining-based immunofluorescence assay; format: cell-based
Outline: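 Cells at 7×10^4/well cultured 24 h, pretreated with 20 or 40 µM compound, then LPS 1 µg/mL for 3 h. Fixed in 4% formaldehyde, permeabilized with 0.3% Triton X-100, blocked with 5% BSA. Stained overnight with anti-p65, then Alexa Fluor 488 anti-rabbit; nuclei counterstained with DAPI and imaged.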

[10] = target: MAP kinase p38 (Mus musculus) (UniProt P47811+O08911+Q9WUI1+Q9Z1B7); assay: Inhibition of LPS-induced p38 MAPK phosphorylation in mouse RAW264.7 cells at 10 to 40 uM preincubated with compound followed by LPS stimulation measured after 30 mins by Western blot; format: cell-based; outline: as §5
RAW264.7 [11] = assay: Antiinflammatory activity in mouse RAW264.7 cells assessed as inhibition of LPS-stimulated IL-6 production preincubated for 2 hrs followed by LPS stimulaton measured after 24 hrs by ELISA; format: functional, cell-based; outline: as §4
RAW264.7 [12] = assay: Antiinflammatory activity in mouse RAW264.7 cells assessed as inhibition of LPS-stimulated COX-2 production at 40 uM preincubated with compound followed by LPS stimulation measured after 24 hrs by Western blot relative to control; format: functional; outline: as §3
RAW264.7 [13] = assay: Antiinflammatory activity in mouse RAW264.7 cells assessed as inhibition of LPS-stimulated iNOS production at 40 uM preincubated with compound followed by LPS stimulation measured after 24 hrs by Western blot relative to control; format: functional; outline: as §3
RAW264.7 [14] = assay: Inhibition of LPS-induced ERK phosphorylation in mouse RAW264.7 cells at 40 uM preincubated with compound followed by LPS stimulation measured after 30 mins by Western blot; format: cell-based; outline: as §5
RAW264.7 [15] = assay: Antiinflammatory activity in mouse RAW264.7 cells assessed as inhibition of LPS-stimulated iNOS production preincubated with compound followed by LPS stimulation measured after 24 hrs by Western blot; format: functional, cell-based; outline: as §3

Row | Compound | viability at 24 h, 40 µM [1] | inhibition (RAW264.7 [2]) | inhibition (RAW264.7 [3]) | viability at 24 h, 20 µM [4] | also measured
1 | CC1(C)[C@@H](O)CC[C@]2(C)[C@H]3C(=O)C=C4[C@@H]5C[C@@](C)(C(=O)O)CC[C@]5(C)CC[C@@]4(C)[C@]3(C)CC[C@@H]12 [ENOXOLONE] | 102% | Active | Active | – | –
2 | Cc1cccc(NC(=O)/C=C/[C@@]2(C)CC[C@]3(C)CC[C@]4(C)C(=CC(=O)[C@@H]5[C@@]6(C)CC[C@H](O)C(C)(C)[C@@H]6CC[C@]54C)[C@@H]3C2)c1 | 99.3% | inactive | inactive | – | –
3 | CC(C)N(C(=O)/C=C/[C@@]1(C)CC[C@]2(C)CC[C@]3(C)C(=CC(=O)[C@@H]4[C@@]5(C)CC[C@H](O)C(C)(C)[C@@H]5CC[C@]43C)[C@@H]2C1)C(C)C | – | Active | – | 95.8% | –
4 | CC(=O)O[C@H]1CC[C@]2(C)[C@H]3C(=O)C=C4[C@@H]5C[C@@](C)(/C=C/C(=O)OCc6ccccc6)CC[C@]5(C)CC[C@@]4(C)[C@]3(C)CC[C@H]2C1(C)C | – | inactive | inactive | 96.9% | –
5 | CC(C)NC(=O)/C=C/[C@@]1(C)CC[C@]2(C)CC[C@]3(C)C(=CC(=O)[C@@H]4[C@@]5(C)CC[C@H](O)C(C)(C)[C@@H]5CC[C@]43C)[C@@H]2C1 | 97.6% | Active | – | – | –
6 | CC1(C)[C@@H](O)CC[C@]2(C)[C@H]3C(=O)C=C4[C@@H]5C[C@@](C)(/C=C/C(=O)NCCO)CC[C@]5(C)CC[C@@]4(C)[C@]3(C)CC[C@@H]12 | – | Active | Active | 93.6% | –
7 | CCOC(=O)/C=C/[C@@]1(C)CC[C@]2(C)CC[C@]3(C)C(=CC(=O)[C@@H]4[C@@]5(C)CC[C@H](OC(C)=O)C(C)(C)[C@@H]5CC[C@]43C)[C@@H]2C1 | – | – | – | 94.3% | –
8 | CC1(C)[C@@H](O)CC[C@]2(C)[C@H]3C(=O)C=C4[C@@H]5C[C@@](C)(/C=C/C(=O)O)CC[C@]5(C)CC[C@@]4(C)[C@]3(C)CC[C@@H]12 | 99.2% | Active | Active | – | –
9 | CC1(C)[C@@H](O)CC[C@]2(C)[C@H]3C(=O)C=C4[C@@H]5C[C@@](C)(/C=C/C(=O)NCCCN6CCOCC6)CC[C@]5(C)CC[C@@]4(C)[C@]3(C)CC[C@@H]12 | 99.8% | Active | Active | – | –
10 | CC1(C)[C@@H](O)CC[C@]2(C)[C@H]3C(=O)C=C4[C@@H]5C[C@@](C)(/C=C/C(=O)NCCCCl)CC[C@]5(C)CC[C@@]4(C)[C@]3(C)CC[C@@H]12 | 95% | – | – | – | –
11 | CC1(C)[C@@H](O)CC[C@]2(C)[C@H]3C(=O)C=C4[C@@H]5C[C@@](C)(/C=C/C(=O)NNC(N)=O)CC[C@]5(C)CC[C@@]4(C)[C@]3(C)CC[C@@H]12 | – | – | – | 96.7% | –
12 | CC1(C)[C@@H](O)CC[C@]2(C)[C@H]3C(=O)C=C4[C@@H]5C[C@@](C)(/C=C/C(=O)N6CCOCC6)CC[C@]5(C)CC[C@@]4(C)[C@]3(C)CC[C@@H]12 | 97.5% | inactive | inactive | – | –
13 | CN1CCN(C(=O)/C=C/[C@@]2(C)CC[C@]3(C)CC[C@]4(C)C(=CC(=O)[C@@H]5[C@@]6(C)CC[C@H](O)C(C)(C)[C@@H]6CC[C@]54C)[C@@H]3C2)CC1 | 96.6% | – | – | – | inhibition (RAW264.7 [5]): Dose-dependent effect; inhibition (RAW264.7 [6]): Dose-dependent effect; inhibition [7]: Dose-dependent effect; inhibition (RAW264.7 [8]): inactive; inhibition [9]: Active; inhibition [10]: inactive; IC50 (RAW264.7 [11]): 13.3 µM; inhibition (RAW264.7 [11]): Dose-dependent effect; inhibition at 40 µM (RAW264.7 [12]): 55.6%; inhibition at 40 µM (RAW264.7 [13]): 76.9%; inhibition at 40 µM (RAW264.7 [3]): > 70%; inhibition (RAW264.7 [14]): Active; inhibition (RAW264.7 [15]): Dose-dependent effect
14 | CN(C)C(=O)/C=C/[C@@]1(C)CC[C@]2(C)CC[C@]3(C)C(=CC(=O)[C@@H]4[C@@]5(C)CC[C@H](O)C(C)(C)[C@@H]5CC[C@]43C)[C@@H]2C1 | 99.5% | Active | Active | – | –
15 | CC(O)CNC(=O)/C=C/[C@@]1(C)CC[C@]2(C)CC[C@]3(C)C(=CC(=O)[C@@H]4[C@@]5(C)CC[C@H](O)C(C)(C)[C@@H]5CC[C@]43C)[C@@H]2C1 (stereo not given in full) | – | Active | Active | 91.4% | –
16 | CC1(C)[C@@H](O)CC[C@]2(C)[C@H]3C(=O)C=C4[C@@H]5C[C@@](C)(/C=C/C(=O)NCCc6ccccc6)CC[C@]5(C)CC[C@@]4(C)[C@]3(C)CC[C@@H]12 | – | inactive | inactive | 93% | –
17 | CCNC(=O)/C=C/[C@@]1(C)CC[C@]2(C)CC[C@]3(C)C(=CC(=O)[C@@H]4[C@@]5(C)CC[C@H](O)C(C)(C)[C@@H]5CC[C@]43C)[C@@H]2C1 | 92% | Active | Active | – | –
18 | CCN1CCN(C(=O)/C=C/[C@@]2(C)CC[C@]3(C)CC[C@]4(C)C(=CC(=O)[C@@H]5[C@@]6(C)CC[C@H](O)C(C)(C)[C@@H]6CC[C@]54C)[C@@H]3C2)CC1 | 98.4% | – | – | – | inhibition (RAW264.7 [6]): Dose-dependent effect; IC50 (RAW264.7 [11]): 15.5 µM; inhibition (RAW264.7 [11]): Dose-dependent effect; inhibition at 40 µM (RAW264.7 [3]): > 70%
19 | CC1(C)[C@@H](O)CC[C@]2(C)[C@H]3C(=O)C=C4[C@@H]5C[C@@](C)(/C=C/C(=O)NNc6ccccc6)CC[C@]5(C)CC[C@@]4(C)[C@]3(C)CC[C@@H]12 | – | inactive | inactive | 94.8% | –
20 | CNC(=O)/C=C/[C@@]1(C)CC[C@]2(C)CC[C@]3(C)C(=CC(=O)[C@@H]4[C@@]5(C)CC[C@H](O)C(C)(C)[C@@H]5CC[C@]43C)[C@@H]2C1 | 100% | Active | Active | – | –
